The source made the active and inactive calls. The rule behind the calls is not given here.

Data set [1] concerns the target T1, Inhibitor of nuclear factor kappa-B kinase subunit beta (Homo sapiens, UniProt O14920).
T1 sequence (O14920 whole entry): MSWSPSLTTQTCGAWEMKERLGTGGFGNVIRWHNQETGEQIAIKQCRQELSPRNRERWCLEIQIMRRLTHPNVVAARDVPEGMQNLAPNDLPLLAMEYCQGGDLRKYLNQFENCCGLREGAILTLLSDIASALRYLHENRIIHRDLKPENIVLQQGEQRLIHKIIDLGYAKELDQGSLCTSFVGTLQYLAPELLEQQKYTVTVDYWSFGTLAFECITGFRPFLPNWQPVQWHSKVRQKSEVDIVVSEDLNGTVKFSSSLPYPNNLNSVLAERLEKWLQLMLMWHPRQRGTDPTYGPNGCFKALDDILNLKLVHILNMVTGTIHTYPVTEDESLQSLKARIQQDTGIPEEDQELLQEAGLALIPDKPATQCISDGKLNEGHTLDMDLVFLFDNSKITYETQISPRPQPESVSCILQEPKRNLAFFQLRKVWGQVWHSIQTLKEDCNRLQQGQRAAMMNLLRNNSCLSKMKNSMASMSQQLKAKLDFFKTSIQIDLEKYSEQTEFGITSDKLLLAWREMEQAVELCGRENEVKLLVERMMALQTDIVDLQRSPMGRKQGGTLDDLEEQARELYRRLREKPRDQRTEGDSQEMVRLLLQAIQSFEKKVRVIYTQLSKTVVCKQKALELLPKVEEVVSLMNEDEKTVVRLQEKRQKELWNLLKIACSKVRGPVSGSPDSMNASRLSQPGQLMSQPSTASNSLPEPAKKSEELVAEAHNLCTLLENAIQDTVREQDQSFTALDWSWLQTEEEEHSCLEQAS
Description: Inhibition of purified His-tagged IKK-beta after 15 mins.

Data set [2] in a line: Membrane permeability at pH 7.4 by PAMPA assay. It is filed as ADME. Conditions: read-out: permeability. In outline: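 Parallel artificial membrane permeability assay run at pH 7.4. Effective permeability Pe reported in 10^-6 cm/s as the median of three tests.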
On the technique in general: The PAMPA barrier holds no transporters, so it reflects passive diffusion.

Another data set relates to Blood. Description: Antiinflammatory activity in BALB/c mouse whole blood assessed as inhibition of LPS-induced TNFalpha production by ELISA. It is filed as functional, tissue-based. In outline:
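Mouse whole blood cell suspension stimulated with LPS (medium-only control), incubated 4 h at 37 °C in 5% CO2. Plasma then separated by centrifugation at 4 °C and TNFα measured by ELISA. IC50 derived.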
(An ELISA detects its analyte on a solid surface through an enzyme-linked reagent.)

The subject of a further data set is Mus musculus. The data set is described as follows: Antiinflammatory activity in BALB/c mouse assessed as inhibition of LPS-induced TNFalpha production at 30 mg/kg, po after 1 hr by ELISA. It is filed as functional. The procedure, abridged:
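Male BALB/c mice (7–12 weeks old) dosed orally, vehicle 0.5% methyl cellulose. LPS 0.02 mg/kg in saline given i.v. 30 min after dosing. Plasma separated at 4 °C, stored at −20 °C, and TNFα quantified by ELISA. Percent inhibition recorded.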

The nature of data set [3]: Metabolic stability of the compound in mouse liver microsomes assessed as compound remaining at 1 uM after 30 mins. It is filed as ADME, Microsome. The note with it: read-out: Stability. The procedure, abridged:
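Compound at 1 μM incubated 30 min with mouse liver microsomes at 0.1 mg/ml protein. Percent of parent compound remaining reported.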

A further data set relates to Plasma. The data set is described as follows: Plasma concentration in BALB/c mouse at 30 mg/kg, po after 90 mins. It is filed as ADME, organism-based. Also noted: dose 30 mg/kg. The procedure, abridged:
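Plasma concentration of compound in mice measured 90 min after a 30 mg/kg oral dose.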

Data set [4] has as its target T2, Serine/threonine-protein kinase D2 (Homo sapiens) (UniProt Q9BZL6).
T2 sequence (whole entry): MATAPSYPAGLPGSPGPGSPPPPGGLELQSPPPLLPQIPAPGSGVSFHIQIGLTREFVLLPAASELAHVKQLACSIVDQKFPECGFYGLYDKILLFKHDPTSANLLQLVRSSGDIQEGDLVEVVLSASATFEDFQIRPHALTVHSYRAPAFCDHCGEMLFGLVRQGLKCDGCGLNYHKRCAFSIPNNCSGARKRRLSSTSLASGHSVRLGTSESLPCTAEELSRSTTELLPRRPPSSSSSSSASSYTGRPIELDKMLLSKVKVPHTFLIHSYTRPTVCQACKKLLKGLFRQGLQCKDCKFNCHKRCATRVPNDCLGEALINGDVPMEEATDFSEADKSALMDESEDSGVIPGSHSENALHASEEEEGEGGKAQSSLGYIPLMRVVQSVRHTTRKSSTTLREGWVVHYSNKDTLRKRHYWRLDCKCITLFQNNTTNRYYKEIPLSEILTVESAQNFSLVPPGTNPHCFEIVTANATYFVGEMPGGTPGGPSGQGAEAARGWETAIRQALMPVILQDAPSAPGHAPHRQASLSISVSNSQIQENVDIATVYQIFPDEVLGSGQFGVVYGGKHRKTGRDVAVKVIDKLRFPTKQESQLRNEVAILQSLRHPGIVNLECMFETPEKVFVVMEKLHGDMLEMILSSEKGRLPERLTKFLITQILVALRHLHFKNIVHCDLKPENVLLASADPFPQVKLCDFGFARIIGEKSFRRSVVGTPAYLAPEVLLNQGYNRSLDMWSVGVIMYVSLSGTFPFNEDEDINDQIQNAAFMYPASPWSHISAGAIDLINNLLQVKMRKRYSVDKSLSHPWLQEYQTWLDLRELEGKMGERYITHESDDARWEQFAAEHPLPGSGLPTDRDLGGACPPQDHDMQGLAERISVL
The data set is described as follows: Inhibition of PKD2 at 10 uM.

For data set [5], the target named is ALK tyrosine kinase receptor (Homo sapiens) (UniProt Q9UM73). Description: Inhibition of ALK at 10 uM.
Sequence of ALK tyrosine kinase receptor (Homo sapiens) (Q9UM73 19-1620 limits assumed): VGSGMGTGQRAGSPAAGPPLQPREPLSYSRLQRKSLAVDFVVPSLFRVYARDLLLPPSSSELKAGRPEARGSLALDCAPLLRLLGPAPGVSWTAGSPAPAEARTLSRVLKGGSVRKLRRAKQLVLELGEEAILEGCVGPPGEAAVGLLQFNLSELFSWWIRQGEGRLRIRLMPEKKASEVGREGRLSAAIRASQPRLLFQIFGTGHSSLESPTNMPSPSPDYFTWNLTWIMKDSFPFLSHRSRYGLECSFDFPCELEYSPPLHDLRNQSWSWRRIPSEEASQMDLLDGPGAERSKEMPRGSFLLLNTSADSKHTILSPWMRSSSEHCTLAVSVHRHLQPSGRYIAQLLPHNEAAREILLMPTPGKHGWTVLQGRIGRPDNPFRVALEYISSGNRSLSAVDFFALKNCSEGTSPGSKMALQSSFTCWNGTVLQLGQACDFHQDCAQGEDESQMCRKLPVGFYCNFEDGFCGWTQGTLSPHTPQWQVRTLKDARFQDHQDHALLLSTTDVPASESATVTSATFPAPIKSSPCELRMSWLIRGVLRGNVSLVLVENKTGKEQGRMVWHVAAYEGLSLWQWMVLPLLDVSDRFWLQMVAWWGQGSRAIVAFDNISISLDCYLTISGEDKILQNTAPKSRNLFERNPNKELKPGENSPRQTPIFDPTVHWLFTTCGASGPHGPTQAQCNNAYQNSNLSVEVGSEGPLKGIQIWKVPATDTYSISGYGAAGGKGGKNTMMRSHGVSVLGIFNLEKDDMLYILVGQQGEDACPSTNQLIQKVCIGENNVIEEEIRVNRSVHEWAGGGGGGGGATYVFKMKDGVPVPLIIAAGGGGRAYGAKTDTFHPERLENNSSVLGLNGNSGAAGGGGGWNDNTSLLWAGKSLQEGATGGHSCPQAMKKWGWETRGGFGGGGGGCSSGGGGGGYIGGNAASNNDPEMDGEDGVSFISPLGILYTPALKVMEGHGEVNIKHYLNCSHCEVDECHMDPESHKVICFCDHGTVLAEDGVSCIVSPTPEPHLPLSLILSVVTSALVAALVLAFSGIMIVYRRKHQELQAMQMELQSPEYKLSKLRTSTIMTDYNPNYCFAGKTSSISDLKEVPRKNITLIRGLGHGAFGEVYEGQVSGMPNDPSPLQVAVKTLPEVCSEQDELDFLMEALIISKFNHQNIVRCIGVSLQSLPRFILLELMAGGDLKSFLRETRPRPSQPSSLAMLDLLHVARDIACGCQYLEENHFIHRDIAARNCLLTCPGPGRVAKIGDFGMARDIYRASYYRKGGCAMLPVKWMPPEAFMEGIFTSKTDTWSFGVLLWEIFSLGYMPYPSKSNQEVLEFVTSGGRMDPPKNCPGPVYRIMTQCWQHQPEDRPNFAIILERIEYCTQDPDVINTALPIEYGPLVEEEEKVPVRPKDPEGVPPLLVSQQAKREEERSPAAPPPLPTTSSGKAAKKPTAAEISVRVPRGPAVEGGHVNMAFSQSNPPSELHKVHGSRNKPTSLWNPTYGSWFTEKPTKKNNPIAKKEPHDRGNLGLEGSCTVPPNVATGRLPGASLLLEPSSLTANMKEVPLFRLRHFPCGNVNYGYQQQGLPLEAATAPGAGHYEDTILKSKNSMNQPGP
In data set [6] the target is Tyrosine-protein kinase JAK2 (Homo sapiens) (UniProt O60674). The data set is described as follows: Inhibition of JAK2 at 10 uM.
Sequence of Tyrosine-protein kinase JAK2 (Homo sapiens) (O60674 whole entry): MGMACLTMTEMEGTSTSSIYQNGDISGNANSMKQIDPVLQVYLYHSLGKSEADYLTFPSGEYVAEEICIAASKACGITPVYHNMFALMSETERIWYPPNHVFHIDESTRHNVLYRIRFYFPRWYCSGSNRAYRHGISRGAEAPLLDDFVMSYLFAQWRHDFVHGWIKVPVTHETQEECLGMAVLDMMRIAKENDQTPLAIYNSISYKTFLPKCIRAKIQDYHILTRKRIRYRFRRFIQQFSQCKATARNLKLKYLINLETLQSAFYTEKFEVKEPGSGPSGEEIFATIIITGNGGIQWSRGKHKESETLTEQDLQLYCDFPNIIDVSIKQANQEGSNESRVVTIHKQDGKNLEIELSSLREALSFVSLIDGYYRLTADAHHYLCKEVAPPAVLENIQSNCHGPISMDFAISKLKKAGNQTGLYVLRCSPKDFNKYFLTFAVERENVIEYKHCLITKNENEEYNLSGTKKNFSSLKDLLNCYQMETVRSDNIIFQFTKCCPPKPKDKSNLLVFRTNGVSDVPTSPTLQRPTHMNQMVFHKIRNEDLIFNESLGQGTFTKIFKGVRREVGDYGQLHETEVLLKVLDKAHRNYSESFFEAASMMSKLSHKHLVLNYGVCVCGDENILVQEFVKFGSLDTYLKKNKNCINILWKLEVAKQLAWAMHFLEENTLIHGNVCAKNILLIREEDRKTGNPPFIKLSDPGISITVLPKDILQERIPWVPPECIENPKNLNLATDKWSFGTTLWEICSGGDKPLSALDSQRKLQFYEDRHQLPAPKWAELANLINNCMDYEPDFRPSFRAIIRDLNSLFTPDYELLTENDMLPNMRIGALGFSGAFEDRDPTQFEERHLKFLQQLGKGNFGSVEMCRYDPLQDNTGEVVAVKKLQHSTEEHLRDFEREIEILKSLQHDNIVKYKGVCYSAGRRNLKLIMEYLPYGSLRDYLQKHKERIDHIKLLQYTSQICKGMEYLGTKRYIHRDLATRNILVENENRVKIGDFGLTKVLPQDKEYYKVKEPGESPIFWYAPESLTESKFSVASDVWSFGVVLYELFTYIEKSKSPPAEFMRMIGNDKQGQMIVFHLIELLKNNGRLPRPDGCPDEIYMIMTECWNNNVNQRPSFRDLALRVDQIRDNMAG
In data set [7] the target is Serine/threonine-protein kinase D3 (Homo sapiens) (UniProt O94806). The data set is described as follows: Inhibition of PKD3 at 0.2 uM.
Sequence of Serine/threonine-protein kinase D3 (Homo sapiens) (O94806 whole entry, looked up): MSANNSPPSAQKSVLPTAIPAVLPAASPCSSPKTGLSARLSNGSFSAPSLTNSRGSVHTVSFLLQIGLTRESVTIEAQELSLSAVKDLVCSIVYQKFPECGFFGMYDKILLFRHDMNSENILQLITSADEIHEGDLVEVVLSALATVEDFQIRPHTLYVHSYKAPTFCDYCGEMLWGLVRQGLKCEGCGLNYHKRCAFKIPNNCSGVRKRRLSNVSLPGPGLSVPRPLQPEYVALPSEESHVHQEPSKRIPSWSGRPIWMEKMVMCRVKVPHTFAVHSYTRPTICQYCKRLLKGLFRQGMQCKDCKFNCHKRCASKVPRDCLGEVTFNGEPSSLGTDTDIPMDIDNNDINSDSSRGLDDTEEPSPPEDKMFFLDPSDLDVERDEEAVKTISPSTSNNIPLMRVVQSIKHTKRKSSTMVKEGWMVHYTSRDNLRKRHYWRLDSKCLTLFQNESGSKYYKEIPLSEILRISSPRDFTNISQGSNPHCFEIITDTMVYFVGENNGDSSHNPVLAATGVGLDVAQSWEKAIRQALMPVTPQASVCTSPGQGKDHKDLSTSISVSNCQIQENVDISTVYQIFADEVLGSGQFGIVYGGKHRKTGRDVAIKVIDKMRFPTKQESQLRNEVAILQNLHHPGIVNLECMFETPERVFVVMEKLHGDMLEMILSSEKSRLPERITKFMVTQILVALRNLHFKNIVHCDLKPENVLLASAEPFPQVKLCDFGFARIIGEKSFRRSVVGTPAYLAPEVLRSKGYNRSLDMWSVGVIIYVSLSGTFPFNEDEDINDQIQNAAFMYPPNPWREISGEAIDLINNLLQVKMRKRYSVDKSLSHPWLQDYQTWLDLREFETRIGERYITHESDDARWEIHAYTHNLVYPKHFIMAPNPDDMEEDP

In general, IC50 refers to the concentration needed to halve the response being measured. `O=C(c1ccc(-c2cnc3ccc(NCC4CC4)nn23)cc1)N(CCO)C[C@@H]1C[C@@H](F)CN1`: the figures for the IC50 (in [1]; with Blood) were 15 nM and 680 nM, respectively. In addition, the Papp in data set [2] came out at 15 ×10⁻⁶ cm/s.
As for `O=C(O)c1ccc(CN(C[C@@H]2C[C@@H](F)CN2)C(=O)c2ccc(-c3cnc4ccc(NCC5CC5)nn34)cc2)cc1`, the IC50 in data set [1] was 17 nM; in the data set with Blood it was over 10000 nM. Further, in data set [2], the Papp was under 2 ×10⁻⁶ cm/s.
The matching figures for `CO[C@H]1CN[C@H](CNC(=O)c2ccc(-c3cnc4ccc(NCC5CC5)nn34)cc2)C1`: 71 nM, 2700 nM and under 2 ×10⁻⁶ cm/s.
`O=C(c1ccc(-c2cnc3ccc(NCC4CC4)nn23)cc1)N(C[C@@H]1C[C@@H](F)CN1)c1ccccc1` returned a concentration for half-maximal inhibition (IC50) in [1] of 7300 nM.
`CC(=O)Nc1ccc(CN(C[C@@H]2C[C@@H](F)CN2)C(=O)c2ccc(-c3cnc4ccc(NCC5CC5)nn34)cc2)cc1`: the IC50 in data set [1] came to 15 nM; in the data set on Blood, 2700 nM. Moreover, the Papp in [2] is under 2 ×10⁻⁶ cm/s.
Take `CN(C[C@@H]1CCCN1)C(=O)c1ccc(-c2cnc3ccc(NCC4CC4)nn23)cc1`: the IC50 in [1] stood at 97 nM; in the data set with Blood, 1900 nM. In addition, the Papp in [2] turned out to be 6.1 ×10⁻⁶ cm/s.
One may read the inhibition in vivo as the relative decrease from the control value, in per cent. As for `O=C(c1ccc(-c2cnc3ccc(NCC4CC4)nn23)cc1)N(Cc1cccc(Cl)c1)C[C@@H]1C[C@@H](F)CN1`, the half-inhibitory concentration (IC50) in [1] was 17 nM; in the data set on Blood it was 590 nM. The inhibition in vivo at 30 mg/kg with Mus musculus was 40%. In addition, the remaining at 0.5 h, 1 µM in data set [3] was determined as 7%. Further, the Papp in data set [2] is over 50 ×10⁻⁶ cm/s. In the data set on Plasma, this compound registered a Cp of 0.12 µg/mL.
On to `CCCN(C[C@@H]1C[C@@H](F)CN1)C(=O)c1ccc(-c2cnc3ccc(NCC4CC4)nn23)cc1`, for which the half-maximal inhibitory concentration (IC50) in data set [1] is 16 nM; in the data set with Blood it was 170 nM. Further, the inhibition in vivo at 30 mg/kg in the data set on Mus musculus turned out to be 52%. Besides, the remaining at 0.5 h, 1 µM in data set [3] was 33%. In addition, the Papp in data set [2] was over 50 ×10⁻⁶ cm/s. Besides, the Cp with Plasma stood at 0.16 µg/mL.
For the compound `O=C(c1ccc(-c2cnc3ccc(NCC4CC4)nn23)cc1)N(Cc1ccccc1)C[C@@H]1C[C@@H](F)CN1`, the concentration for half-maximal inhibition (IC50) in data set [1] is 12 nM; with Blood it was 400 nM. For the same compound, the Papp in [2] is over 50 ×10⁻⁶ cm/s.
By inhibition is commonly meant the share of the control response that was lost under treatment. On to `O=C(NC[C@@H]1CCCN1)c1ccc(-c2cnc3ccc(NCC4CC4)nn23)cc1`, for which the inhibition in data set [4], in data set [5] and in [6] was over 90% throughout. The inhibition result in the data set on Mus musculus is “inactive”. In data set [3], the remaining at 0.5 h, 1 µM amounted to 77%. In [2], the Papp was under 2 ×10⁻⁶ cm/s. In the data set on Plasma, this compound registered a Cp of 0.0075 µg/mL. In addition, the IC50 in the data set on Blood is 6800 nM.
On to `CO[C@H]1CCN[C@@H]1CNC(=O)c1ccc(-c2cnc3ccc(NCC4CC4)nn23)cc1`, for which the IC50 in data set [1] was 23 nM; in the data set with Blood it was 2100 nM. Moreover, in data set [2], the Papp came to 6.5 ×10⁻⁶ cm/s.
For the compound `O=C(c1ccc(-c2cnc3ccc(NCC4CC4)nn23)cc1)N(C/C=C/c1ccccc1)C[C@@H]1C[C@@H](F)CN1`, the IC50 worked out at 13 nM in [1] and 950 nM in the data set on Blood. In addition, the Papp in data set [2] was over 50 ×10⁻⁶ cm/s.
As to `O=C(O)CN(C[C@@H]1C[C@@H](F)CN1)C(=O)c1ccc(-c2cnc3ccc(NCC4CC4)nn23)cc1`, the IC50 in data set [1] stood at 110 nM; with Blood, 3900 nM. In addition, the Papp in [2] was found to be 14 ×10⁻⁶ cm/s.
In the case of `CN(C[C@@H]1C[C@@H](F)CN1)C(=O)c1ccc(-c2cnc3ccc(NCC4CC4)nn23)cc1`, the half-maximal inhibitory concentration (IC50) in [1] stood at 42 nM; in the data set on Blood, 480 nM. Further, the inhibition in vivo at 30 mg/kg in the data set with Mus musculus came to 26%. Also, the remaining at 0.5 h, 1 µM in data set [3] was 50%. Moreover, the Papp in data set [2] is over 50 ×10⁻⁶ cm/s. This compound had a Cp with Plasma of 0.34 µg/mL.
As to `O=C(c1ccc(-c2cnc3ccc(NCC4CC4)nn23)cc1)N(Cc1ccc(Cl)cc1)C[C@@H]1C[C@@H](F)CN1`, the IC50 in data set [1] was 17 nM; in the data set on Blood, 1200 nM. The inhibition in vivo at 30 mg/kg in the data set on Mus musculus was 61%. Further, the remaining at 0.5 h, 1 µM in data set [3] worked out at 28%. The Papp in [2] was determined as 39 ×10⁻⁶ cm/s. The compound further displayed a Cp in the data set with Plasma of 0.45 µg/mL.
Consider `CN(C)CCNC(=O)c1ccc(-c2cnc3ccc(NCC4CC4)nn23)cc1`, for which the inhibition in vivo at 30 mg/kg in the data set on Mus musculus came out at 10%. In data set [3], the remaining at 0.5 h, 1 µM amounted to 71%. For the same compound, the Papp in [2] is over 50 ×10⁻⁶ cm/s. In the data set with Plasma, the Cp was found to be 0.39 µg/mL. Besides, the IC50 with Blood is 800 nM.
For the compound `CCN(C[C@@H]1C[C@@H](F)CN1)C(=O)c1ccc(-c2cnc3ccc(NCC4CC4)nn23)cc1`, the IC50 in data set [1] was determined as 18 nM; with Blood, 230 nM. The inhibition in vivo at 30 mg/kg in the data set with Mus musculus came out at 32%. Besides, the remaining at 0.5 h, 1 µM in [3] was 33%. Also, the Papp in data set [2] worked out at 42 ×10⁻⁶ cm/s. Further, in the data set on Plasma, the Cp was determined as 0.15 µg/mL.
Regarding `O=C(NC[C@@H]1C[C@@H](F)CN1)c1ccc(-c2cnc3ccc(NCC4CC4)nn23)cc1`, the IC50 turned out to be 22 nM in [1] and 570 nM in the data set with Blood. Moreover, the inhibition in data set [7] was 80%. Further, the Papp in data set [2] worked out at 36 ×10⁻⁶ cm/s.
For the compound `O=C(NC[C@H]1NCC[C@@H]1F)c1ccc(-c2cnc3ccc(NCC4CC4)nn23)cc1`, the results for the half-maximal inhibitory concentration (IC50) (in data set [1]; with Blood) were 21 nM and 1200 nM, respectively.

The values are drawn from ChEMBL document CHEMBL1667807, “Discovery of imidazo[1,2-b]pyridazines as IKKβ inhibitors. Part 2: improvement of potency in vitro and in vivo” (Bioorg Med Chem Lett, 2011).
